Measurements taken from ChEMBL document CHEMBL1132490, “Improving the nicotinic pharmacophore with a series of (Isoxazole)methylene-1-azacyclic compounds: synthesis, structure-activity relationship, and molecular modeling” (J Med Chem, 1999).

Columns and labels:
[1] = biological target: Muscarinic acetylcholine receptor; test: In vitro displacement of [3H]oxotremorine-M from muscarinic acetylcholine receptor in rat brain cortex; assay type: tissue-based
[2] = biological target: Neuronal acetylcholine receptor; test: In vitro displacement of [3H]methylcarbamylcholine from nicotinic acetylcholine receptor in rat brain cortex; assay type: tissue-based
In short: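 Male Mol:WIST rat cerebral cortex (fresh or frozen), homogenised in 50 mM Tris-HCl pH 7.4 with 120 mM NaCl, 5 mM KCl, 2 mM CaCl2, 1 mM MgCl2, spun 40000g 10 min; pellet resuspended. Incubated with [3H]MCC (2 nM final) and test salt, 60 min at 0 °C; GF/B filtration (0.5% PEI), scintillation counting. IC50 by nonlinear regression.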

Row | Structure (SMILES) | IC50 [1] [nM] | IC50 [2] [nM]
1 | COCc1cc(/C=C2/CN3CCC2CC3)on1 | 4000 | > 1000
2 | Cc1cc(/C=C2\CCCN(C)C2)on1 | 9540 | > 1000
3 | CC(C)c1cc(/C=C2\CN3CCC2CC3)on1 | 911 | 107
4 | Cc1cc(/C(F)=C2\CN3CCC2CC3)on1 | 1450 | 255
5 | Cc1cc(/C=C2\CN3CCC2C3)on1 (configuration not stated) | 276 | 29
6 | CCCc1cc(/C=C2\CN3CCC2CC3)on1 | 852 | 167
7 | CCc1cc(/C=C2\CN3CCC2CC3)on1 | 566 | 100
8 | COCc1cc(/C=C2\CN3CCC2CC3)on1 | 1470 | 218
9 | Cc1cc(/C=C2/CN3CCCC2C3)on1 (configuration not stated) | 1570 | 53
10 | Cc1cc(/C=C2/CCCN(C)C2)on1 | 5760 | > 1000
11 | Cc1noc(/C=C2/CN3CCC2CC3)c1C | 373 | > 1000
12 | Cc1cc(/C=C2/CCNC2)on1 | 3290 | > 1000
13 | Cc1cc(C=C2CNC2)on1 | 19300 | > 1000
14 | Cc1cc(/C=C2/CN3CCC2C3)on1 (configuration not stated) | 1020 | 23
15 | Cc1cc(/C=C2\CCCNC2)on1 | 6950 | > 1000
16 | Cc1cnoc1/C=C1\CN2CCC1CC2 | 418 | 3.2
17 | Cc1cnoc1/C=C1\CN2CCC1C2 (configuration not stated) | 19 | 0.32
18 | Cc1cc(/C=C2/CN3CCC2CC3)on1 | 1810 | 504
19 | CCCc1cc(/C=C2/CN3CCC2CC3)on1 | 1930 | > 1000
20 | CC(C)c1cc(/C=C2/CN3CCC2CC3)on1 | 2280 | > 1000
21 | Cc1cc(/C=C2\CN3CCC2CC3)on1 | 658 | 3.9
22 | Cc1cc(/C=C2/CCCNC2)on1 | 7220 | 87
23 | CCc1cc(/C=C2/CN3CCC2CC3)on1 | 867 | > 1000
24 | Cc1cc(/C=C2\CCN(C)C2)on1 | 15700 | > 1000
25 | Cc1cc(/C=C2/CCN(C)C2)on1 | 4420 | 783
26 | C(=C1/CN2CCC1CC2)/c1ccno1 | 312 | 1.65
27 | C/C(=C1/CN2CCC1CC2)c1cc(C)no1 | 2263 | 715
28 | Cc1cc(/C=C2\CN3CCCC2C3)on1 (configuration not stated) | 898 | 130
29 | Clc1ccc(C2CC3CCC2N3)cn1 (racemic) [EPIBATIDINE] | > 1 | 
